ChEMBL document CHEMBL2021764, “2-Aminothiophenes as building blocks in heterocyclic synthesis: synthesis and antimicrobial evaluation of a new class of pyrido[1,2-a]thieno[3,2-e]pyrimidine, quinoline and pyridin-2-one derivatives” (2012)

Tests used:
Format in all cases: functional
Escherichia coli [1] = assay: Antibacterial activity against Escherichia coli 124300 at 100 mg/ml after 24 hrs by agar-well diffusion technique; conditions: Escherichia coli, 124300, 24 h; read-out: DIZ
In short: (§1)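 The penicillin reference was applied at 100 mg ml^-1 in 4 mm wells on nutrient agar plates spread with 0.1 ml of each bacterial strain. Plates were incubated at 37 °C for 24 h, and inhibition zones were measured as the average of 3 replicas.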

Pseudomonas aeruginosa [2] = assay: Antibacterial activity against Pseudomonas aeruginosa 155250A at 100 mg/ml after 24 hrs by agar-well diffusion technique; conditions: read-out: DIZ; in short: as §1
Serratia marcescens [3] = assay: Antibacterial activity against Serratia marcescens 155449 at 100 mg/ml after 24 hrs by agar-well diffusion technique; conditions: Serratia marcescens, 155449, 24 h; read-out: DIZ; in short: as §1
Bacillus subtilis [4] = assay: Antibacterial activity against Bacillus subtilis 154921 at 100 mg/ml after 24 hrs by agar-well diffusion technique; conditions: Bacillus subtilis, 154921, 24 h; read-out: DIZ; in short: as §1
Staphylococcus aureus [5] = assay: Antibacterial activity against Staphylococcus aureus 155554A at 100 mg/ml after 24 hrs by agar-well diffusion technique; conditions: read-out: DIZ
In short: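 0.1 ml of the bacterial strain spread on nutrient agar. 4 mm wells were cut with a sterile cork borer and filled with test solution. Plates were incubated at 37 °C for 24 h. Inhibition zone diameters were measured around the wells, and the average of 3 replicas was recorded. Penicillin served as the antibacterial reference.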

Escherichia coli [6] = assay: Antibacterial activity against Escherichia coli 124300 at 1 mg/ml after 24 hrs by agar-well diffusion technique; conditions: Escherichia coli, 124300, 24 h; read-out: DIZ
In short: (§2)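 Each bacterial strain (0.1 ml) was spread on nutrient agar, and 4 mm wells were cut with a sterile cork borer. Wells were loaded with test chemical at a final 1 mg ml^-1, then incubated at 37 °C for 24 h. Inhibition zone diameters around the wells were measured, averaged over 3 replicas.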

Pseudomonas aeruginosa [7] = assay: Antibacterial activity against Pseudomonas aeruginosa 155250A at 1 mg/ml after 24 hrs by agar-well diffusion technique; conditions: read-out: DIZ; in short: as §2
Serratia marcescens [8] = assay: Antibacterial activity against Serratia marcescens 155449 at 1 mg/ml after 24 hrs by agar-well diffusion technique; conditions: Serratia marcescens, 155449, 24 h; read-out: DIZ; in short: as §2
Bacillus subtilis [9] = assay: Antibacterial activity against Bacillus subtilis 154921 at 1 mg/ml after 24 hrs by agar-well diffusion technique; conditions: Bacillus subtilis, 154921, 24 h; read-out: DIZ; in short: as §2
Staphylococcus aureus [10] = assay: Antibacterial activity against Staphylococcus aureus 155554A at 1 mg/ml after 24 hrs by agar-well diffusion technique; conditions: read-out: DIZ; in short: as §2
Candida albicans [11] = assay: Antifungal activity against Candida albicans 155965 at 1 mg/ml after 48 hrs by agar-well diffusion technique; conditions: Candida albicans, 155965, 48 h; read-out: DIZ
In short: (§3)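 Yeast (0.1 ml) was spread on potato dextrose agar, and 4 mm wells were cut with a sterile cork borer. Wells were loaded with test chemical at a final 1 mg ml^-1, then incubated at 25 °C for 48 h. Inhibition zones around the wells were measured, averaged over 3 replicas.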

Saccharomyces cerevisiae [12] = assay: Antifungal activity against Saccharomyces cerevisiae 156250 at 1 mg/ml after 48 hrs by agar-well diffusion technique; conditions: Saccharomyces cerevisiae, 156250, 48 h; read-out: DIZ; in short: as §3
Candida albicans [13] = assay: Antifungal activity against Candida albicans 155965 at 100 mg/ml after 48 hrs by agar-well diffusion technique; conditions: Candida albicans, 155965, 48 h; read-out: DIZ
In short: (§4)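 0.1 ml of the yeast spread on potato dextrose agar. 4 mm wells were cut with a sterile cork borer and filled with test solution. Plates were incubated at 25 °C for 48 h. Inhibition zones around the wells were measured, and the mean of 3 replicas was recorded. Cycloheximide served as the antifungal reference.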

Saccharomyces cerevisiae [14] = assay: Antifungal activity against Saccharomyces cerevisiae 156250 at 100 mg/ml after 48 hrs by agar-well diffusion technique; conditions: Saccharomyces cerevisiae, 156250, 48 h; read-out: DIZ; in short: as §4

CC1(C)S[C@@H]2[C@H](NC(=O)Cc3ccccc3)C(=O)N2[C@H]1C(=O)O [PENICILLIN G]
zone of inhibition at 100000 µg/mL (Escherichia coli [1]): 8.6 mm | zone of inhibition at 100000 µg/mL (Pseudomonas aeruginosa [2]): 30 mm | zone of inhibition at 100000 µg/mL (Serratia marcescens [3]): 7 mm | zone of inhibition at 100000 µg/mL (Bacillus subtilis [4]): 4.6 mm | zone of inhibition at 100000 µg/mL (Staphylococcus aureus [5]): 40 mm

CCOC(=O)c1sc(NC(=O)/C(C#N)=N/Nc2ccccc2)c(C#N)c1C
zone of inhibition at 1000 µg/mL (Escherichia coli [6]): 0 mm | zone of inhibition at 1000 µg/mL (Pseudomonas aeruginosa [7]): 6 mm | zone of inhibition at 1000 µg/mL (Serratia marcescens [8]): 2.6 mm | zone of inhibition at 1000 µg/mL (Bacillus subtilis [9]): 13 mm | zone of inhibition at 1000 µg/mL (Staphylococcus aureus [10]): 14 mm | zone of inhibition at 1000 µg/mL (Candida albicans [11]): 0 mm | zone of inhibition at 1000 µg/mL (Saccharomyces cerevisiae [12]): 0 mm

CCOC(=O)c1sc2c(c1C)c(=O)[nH]c1c(C#N)c(-c3ccc(Cl)cc3)c(C#N)c(=N)n12
zone of inhibition at 1000 µg/mL (Escherichia coli [6]): 8 mm | zone of inhibition at 1000 µg/mL (Pseudomonas aeruginosa [7]): 6 mm | zone of inhibition at 1000 µg/mL (Serratia marcescens [8]): 4.6 mm | zone of inhibition at 1000 µg/mL (Bacillus subtilis [9]): 2 mm | zone of inhibition at 1000 µg/mL (Staphylococcus aureus [10]): 0 mm | zone of inhibition at 1000 µg/mL (Candida albicans [11]): 0 mm | zone of inhibition at 1000 µg/mL (Saccharomyces cerevisiae [12]): 0 mm

C[C@@H]1C[C@@H]([C@H](O)CC2CC(=O)NC(=O)C2)C(=O)[C@@H](C)C1 [CYCLOHEXIMIDE]
zone of inhibition at 100000 µg/mL (Candida albicans [13]): 0 mm | zone of inhibition at 100000 µg/mL (Saccharomyces cerevisiae [14]): 40 mm

N#Cc1c(-c2cccs2)c(C#N)c2[nH]c(=O)c3c(-c4ccccc4)csc3n2c1=N
zone of inhibition at 1000 µg/mL (Escherichia coli [6]): 4 mm | zone of inhibition at 1000 µg/mL (Pseudomonas aeruginosa [7]): 11.3 mm | zone of inhibition at 1000 µg/mL (Serratia marcescens [8]): 0 mm | zone of inhibition at 1000 µg/mL (Bacillus subtilis [9]): 3.3 mm | zone of inhibition at 1000 µg/mL (Staphylococcus aureus [10]): 0 mm | zone of inhibition at 1000 µg/mL (Candida albicans [11]): 0 mm | zone of inhibition at 1000 µg/mL (Saccharomyces cerevisiae [12]): 0 mm

N#Cc1c(-c2ccc(Cl)cc2)csc1NC(=O)c1cn[nH]c1N
zone of inhibition at 1000 µg/mL (Escherichia coli [6]): 0 mm | zone of inhibition at 1000 µg/mL (Pseudomonas aeruginosa [7]): 3.3 mm | zone of inhibition at 1000 µg/mL (Serratia marcescens [8]): 2 mm | zone of inhibition at 1000 µg/mL (Bacillus subtilis [9]): 7.3 mm | zone of inhibition at 1000 µg/mL (Staphylococcus aureus [10]): 2 mm | zone of inhibition at 1000 µg/mL (Candida albicans [11]): 6.6 mm | zone of inhibition at 1000 µg/mL (Saccharomyces cerevisiae [12]): 4 mm
